Reference: ChEMBL document CHEMBL4270618, “Synthesis and biological evaluation of a library of hybrid derivatives as inhibitors of influenza virus PA-PB1 interaction” (Eur J Med Chem, 2018)

Columns and labels:
[1] = Cytotoxicity against MDCK cells assessed as decrease in cell viability after 48 hrs by MTT assay; assay type: cell-based, Canis lupus familiaris; conditions: dog
Procedure, shortened: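 MDCK at 5×10^3 cells/well with 2-fold serial dilutions from 250 µM, or DMSO, for 48 h. MTT (5 mg/mL stock in PBS) added for 4 h at 37 °C, then solubilising solution for 3 h at 37 °C. Absorbance read at 620 nm against DMSO = 100%. CC50 as mean ± SD, ≥3 experiments in duplicate.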

Influenza A virus = assay: Antiviral activity against Influenza A virus A/PR/8/34 (H1N1) infected in MDCK cells measured after 2 days by plaque reduction assay; assay type: functional, organism-based; conditions: A/Puerto Rico/8/1934(H1N1), 48 h
Procedure, shortened: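 MDCK monolayers infected with PR8 (H1N1, Cambridge lineage) at 40 PFU/well for 1 h at 37 °C with compound at various concentrations, in DMEM with 1 µg/mL TPCK-trypsin and 0.14% BSA. Overlay of the same medium with 1.2% Avicel plus compound. After 2 days, fixed with 4% formaldehyde, stained with 0.1% toluidine blue, plaques counted. DMSO mean = 100%. EC50 reported as mean ± SD, ≥3 independent experiments in duplicate.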

[2] = molecular target: PA/PB1 (Influenza A virus (A/Puerto Rico/8/1934(H1N1)), UniProt P03431+P03433); assay: Inhibition of Influenza A virus A/PR/8/34 (H1N1) 6His-tagged PA (239 to 716 residues)/GST-tagged PB1 (1 to 25 residues) interaction expressed in Escherichia coli incubated overnight by ELISA
Procedure, shortened: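 Wells coated with 400 ng E. coli-expressed 6His-PA(239–716) for 3 h at 37 °C, then blocked with 2% BSA/PBS for 1 h. 200 ng GST-PB1(1–25), or GST control, in serum-free DMEM added with compound or DMSO, overnight at room temperature. Bound protein detected with HRP-anti-GST and TMB, OD450. DMSO = 100% interaction. IC50 as mean ± SD, ≥3 experiments in duplicate.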

[3] = Cytotoxicity against HEK293T cells assessed as decrease in cell viability after 24 hrs by MTT assay; assay type: cell-based, HEK-293T; conditions: human
Procedure, shortened: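 HEK 293T at 2×10^4 cells/well with 2-fold serial dilutions from 250 µM, or DMSO, for 24 h. MTT (5 mg/mL stock in PBS) added for 4 h at 37 °C, then solubilised for 3 h at 37 °C. Absorbance read at 620 nm, DMSO wells = 100% viability. CC50 as mean ± SD, ≥3 independent experiments in duplicate.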

[4] = molecular target: PA/PB1 (Influenza A virus (A/Puerto Rico/8/1934(H1N1)), UniProt P03431+P03433); assay: Inhibition of Influenza A virus A/PR/8/34 (H1N1) PA-PB1 interaction expressed in HEK293T cells assessed as decrease in RNA polymerase activity incubated for 24 hrs by minireplicon based luciferase reporter gene assay; assay type: cell-based
Procedure, shortened: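 HEK 293T (2×10^5/well) transfected 24 h after seeding, by calcium phosphate, with PR8 PB1, PB2, PA and NP plasmids (100 ng each), a PolI firefly-luciferase minireplicon (50 ng) and SV40-Renilla (50 ng) for normalisation. Compound or DMSO present during transfection; medium renewed at 4 h with compound. Dual luciferase read at 24 h. EC50 as mean ± SD, ≥3 experiments in duplicate.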

Compound | CC50 at 48 h [1] [µM] | EC50 (Influenza A virus) [µM] | IC50 [2] [µM] | CC50 at 24 h [3] [µM] | EC50 [4] [µM]
COC(=O)[C@H](Cc1cnc[nH]1)NC(=O)CSc1nc(-c2ccccc2)cc(-c2ccc(C)cc2)c1C#N | 152 | 80 | 32 |  | 
Cc1cccc(NC(=O)CSc2nc(-c3ccccc3)cc(-c3ccccc3)c2C#N)c1 | > 250 |  |  | > 250 | 86.6
COC(=O)[C@@H](NC(=O)CSc1nc(-c2ccccc2)cc(-c2ccc(C)cc2)c1C#N)C(C)C | 210 | 52 | 167 | > 250 | 41
COC(=O)[C@H](CC(C)C)NC(=O)CSc1nc(-c2ccccc2)cc(-c2ccc(C)cc2)c1C#N | 215 | 97 | 149 |  | 
Cc1ccc(-c2cc(-c3ccccc3)nc(SCC(N)=O)c2C#N)cc1 | > 250 | 41 | 102 | 218 | 65
COC(=O)[C@H](Cc1ccc(O)cc1)NC(=O)CSc1nc(-c2ccccc2)cc(-c2ccc(C)cc2)c1C#N | > 250 | > 100 | 18 |  | 
Cc1ccc(-c2cc(-c3ccccc3)nc(SCNC(=O)OC(C)(C)C)c2C#N)cc1 | > 250 | > 100 | > 200 |  | 
COC(=O)[C@H](CCCNC(=N)N)NC(=O)CSc1nc(-c2ccccc2)cc(-c2ccc(C)cc2)c1C#N | > 250 | > 100 | 48 |  | 
CSCC[C@H](N)C(=O)N[C@@H](CC(=O)O)C(=O)N[C@H](C(=O)N[C@@H](CC(N)=O)C(=O)N1CCC[C@H]1C(=O)N[C@H](C(=O)N[C@@H](CC(C)C)C(=O)N[C@@H](CC(C)C)C(=O)N[C@@H](Cc1ccccc1)C(=O)N[C@@H](CC(C)C)C(=O)N[C@@H](CCCCN)C(=O)N[C@H](C(=O)N1CCC[C@H]1C(=O)N[C@@H](C)C(=O)N[C@@H](CCC(N)=O)C(=O)N[C@@H](Cc1ccc(O)cc1)C(=O)NCC(=O)N[C@@H](CCCNC(=N)N)C(=O)N[C@@H](CCCCN)C(=O)N[C@@H](CCCCN)C(=O)N[C@@H](CCCNC(=N)N)C(=O)N[C@@H](CCCNC(=N)N)C(=O)N[C@@H](CCC(N)=O)C(=O)N[C@@H](CCCNC(=N)N)C(=O)N[C@@H](CCCNC(=N)N)C(=O)N[C@@H](CCCNC(=N)N)C(=O)N1CCC[C@H]1C(=O)N1CCC[C@H]1C(=O)O)C(C)C)[C@@H](C)O)C(C)C | > 250 | 49.7 | 31.7 | > 250 | 15.5
COC(=O)C[C@H](NC(=O)[C@@H](NC(=O)CSc1nc(-c2ccccc2)cc(-c2ccc(C)cc2)c1C#N)C(C)C)C(=O)OC | > 250 | 49 | 143 | > 250 | 59
Cc1ccc(-c2cc(-c3ccccc3)nc(SCC(=O)N[C@H](C(=O)O)C(C)C)c2C#N)cc1 | > 250 | 50 | 76 | 250 | 77
Cc1ccc(-c2cc(-c3ccccc3)nc(SCC(=O)O)c2C#N)cc1 | > 250 | 65 | 56 | 218 | 43
Cc1ccc(-c2cc(-c3ccccc3)nc(SCC(=O)N[C@H](C(=O)N[C@@H](CC(=O)O)C(=O)O)C(C)C)c2C#N)cc1 | > 250 | 100 | 77 |  | 
COC(=O)[C@H](Cc1ccccc1)NC(=O)CSc1nc(-c2ccccc2)cc(-c2ccc(C)cc2)c1C#N | 240 | 68 | > 200 |  | 
NC(=O)c1ncn([C@@H]2O[C@H](CO)[C@@H](O)[C@H]2O)n1 [RIBAVIRIN] | > 250 |  |  | > 250 | 23.8
COC(=O)CC[C@H](NC(=O)CSc1nc(-c2ccccc2)cc(-c2ccc(C)cc2)c1C#N)C(=O)OC | > 250 | > 100 | 187 |  | 
CC[C@H](C)[C@H](NC(=O)CSc1nc(-c2ccccc2)cc(-c2ccc(C)cc2)c1C#N)C(=O)OC | > 250 | 39 | 36 | 229 | 53
COC(=O)C[C@H](NC(=O)[C@@H](NC(=O)CSc1nc(-c2ccccc2)cc(-c2ccc(C)cc2)c1C#N)C(C)C)C(=O)N[C@@H](CCSC)C(=O)OC | > 250 | > 100 | 68 |  | 
CCC(CC)O[C@@H]1C=C(C(=O)O)C[C@H](N)[C@H]1NC(C)=O [OSELTAMIVIR CARBOXYLATE] | > 250 | 0.015 |  | > 250 | 
